Test results published in ChEMBL document CHEMBL3045462, “Synthesis and fungicidal activity of novel 4,4'-bis(2' '-aryl-5' '-methyl/unsubstituted-4' '-oxo-thiazolidin-3' '-yl) bibenzyl” (2003).

What follows are molecules tested on Fusarium oxysporum (assay: Growth inhibition of Fusarium oxysporum at 100 ppm after 96 hr by poisoned food technique). Details: read-out: GI.
Assay type: functional
Outline: (§1)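 Poisoned food technique in vitro: test compound mixed into Czapek's agar at 1000, 100 or 10 ppm, then Fusarium oxysporum or Penicillium citrinum grown on the medium. Growth inhibition was scored following previously described methods.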
`COc1ccc([C@@H]2SCC(=O)N2c2ccc(CCc3ccc(N4C(=O)CS[C@H]4c4ccc(OC)c(OC)c4)cc3)cc2)cc1OC` was tested, and the inhibition of growth at 100 ppm was 26%.
`O=C1CS[C@@H](c2ccccc2O)N1c1ccc(CCc2ccc(N3C(=O)CS[C@H]3c3ccccc3O)cc2)cc1` gave an inhibition of growth at 100 ppm of 50%.
`COc1cc([C@@H]2SCC(=O)N2c2ccc(CCc3ccc(N4C(=O)CS[C@H]4c4ccc(O)c(OC)c4)cc3)cc2)ccc1O` was tested, and the inhibition of growth at 100 ppm was 65%.
Molecule `C[C@@H]1S[C@@H](c2ccccc2)N(c2ccc(CCc3ccc(N4C(=O)[C@H](C)S[C@H]4c4ccccc4)cc3)cc2)C1=O` has an inhibition of growth at 100 ppm of 81%.
`COc1ccc([C@@H]2S[C@@H](C)C(=O)N2c2ccc(CCc3ccc(N4C(=O)[C@H](C)S[C@H]4c4ccc(OC)cc4)cc3)cc2)cc1` was tested, and the inhibition of growth at 100 ppm was 62%.
Molecule `C[C@@H]1S[C@@H](c2ccc(Cl)cc2)N(c2ccc(CCc3ccc(N4C(=O)[C@H](C)S[C@H]4c4ccc(Cl)cc4)cc3)cc2)C1=O` has an inhibition of growth at 100 ppm of 65%.
`COc1ccc([C@@H]2S[C@@H](C)C(=O)N2c2ccc(CCc3ccc(N4C(=O)[C@H](C)S[C@H]4c4ccc(OC)c(OC)c4)cc3)cc2)cc1OC` gave an inhibition of growth at 100 ppm of 58%.
`C[C@@H]1S[C@@H](c2ccccc2O)N(c2ccc(CCc3ccc(N4C(=O)[C@H](C)S[C@H]4c4ccccc4O)cc3)cc2)C1=O` showed an inhibition of growth at 100 ppm of 71%.
With `COc1cc([C@@H]2S[C@@H](C)C(=O)N2c2ccc(CCc3ccc(N4C(=O)[C@H](C)S[C@H]4c4ccc(O)c(OC)c4)cc3)cc2)ccc1O` the inhibition of growth at 100 ppm was 85%.

The molecules below were run on Penicillium citrinum (assay: Growth inhibition of Penicillium citrinum at 10 ppm after 96 hr by poisoned food technique). Details: read-out: GI.
Assay type: functional
Outline: as §1
For `COc1ccc([C@@H]2SCC(=O)N2c2ccc(CCc3ccc(N4C(=O)CS[C@H]4c4ccc(OC)c(OC)c4)cc3)cc2)cc1OC`, the inhibition of growth at 10 ppm was 26%.
With `O=C1CS[C@@H](c2ccccc2O)N1c1ccc(CCc2ccc(N3C(=O)CS[C@H]3c3ccccc3O)cc2)cc1` the inhibition of growth at 10 ppm was 25%.
Work on `COc1cc([C@@H]2SCC(=O)N2c2ccc(CCc3ccc(N4C(=O)CS[C@H]4c4ccc(O)c(OC)c4)cc3)cc2)ccc1O` yielded an inhibition of growth at 10 ppm of 38%.
`C[C@@H]1S[C@@H](c2ccccc2)N(c2ccc(CCc3ccc(N4C(=O)[C@H](C)S[C@H]4c4ccccc4)cc3)cc2)C1=O` showed an inhibition of growth at 10 ppm of 53%.
With `COc1ccc([C@@H]2S[C@@H](C)C(=O)N2c2ccc(CCc3ccc(N4C(=O)[C@H](C)S[C@H]4c4ccc(OC)cc4)cc3)cc2)cc1` the inhibition of growth at 10 ppm was 45%.
`C[C@@H]1S[C@@H](c2ccc(Cl)cc2)N(c2ccc(CCc3ccc(N4C(=O)[C@H](C)S[C@H]4c4ccc(Cl)cc4)cc3)cc2)C1=O` showed an inhibition of growth at 10 ppm of 30%.
In the case of `COc1ccc([C@@H]2S[C@@H](C)C(=O)N2c2ccc(CCc3ccc(N4C(=O)[C@H](C)S[C@H]4c4ccc(OC)c(OC)c4)cc3)cc2)cc1OC`, the inhibition of growth at 10 ppm is reported as 46%.
For `C[C@@H]1S[C@@H](c2ccccc2O)N(c2ccc(CCc3ccc(N4C(=O)[C@H](C)S[C@H]4c4ccccc4O)cc3)cc2)C1=O`, the inhibition of growth at 10 ppm was 37%.
For `COc1cc([C@@H]2S[C@@H](C)C(=O)N2c2ccc(CCc3ccc(N4C(=O)[C@H](C)S[C@H]4c4ccc(O)c(OC)c4)cc3)cc2)ccc1O`, the inhibition of growth at 10 ppm was 45%.

The molecules below were run on Penicillium citrinum (assay: Growth inhibition of Penicillium citrinum at 1000 ppm after 96 hr by poisoned food technique). Details: read-out: GI.
Assay type: functional
Outline: as §1
For `COc1ccc([C@@H]2SCC(=O)N2c2ccc(CCc3ccc(N4C(=O)CS[C@H]4c4ccc(OC)c(OC)c4)cc3)cc2)cc1OC`, the inhibition of growth at 1000 ppm was 67%.
`O=C1CS[C@@H](c2ccccc2O)N1c1ccc(CCc2ccc(N3C(=O)CS[C@H]3c3ccccc3O)cc2)cc1` showed an inhibition of growth at 1000 ppm of 67%.
Work on `COc1cc([C@@H]2SCC(=O)N2c2ccc(CCc3ccc(N4C(=O)CS[C@H]4c4ccc(O)c(OC)c4)cc3)cc2)ccc1O` yielded an inhibition of growth at 1000 ppm of 73%.
For `C[C@@H]1S[C@@H](c2ccccc2)N(c2ccc(CCc3ccc(N4C(=O)[C@H](C)S[C@H]4c4ccccc4)cc3)cc2)C1=O`, the inhibition of growth at 1000 ppm was 100%.
In the case of `COc1ccc([C@@H]2S[C@@H](C)C(=O)N2c2ccc(CCc3ccc(N4C(=O)[C@H](C)S[C@H]4c4ccc(OC)cc4)cc3)cc2)cc1`, the inhibition of growth at 1000 ppm is reported as 88%.
Molecule `C[C@@H]1S[C@@H](c2ccc(Cl)cc2)N(c2ccc(CCc3ccc(N4C(=O)[C@H](C)S[C@H]4c4ccc(Cl)cc4)cc3)cc2)C1=O` has an inhibition of growth at 1000 ppm of 68%.
In the case of `COc1ccc([C@@H]2S[C@@H](C)C(=O)N2c2ccc(CCc3ccc(N4C(=O)[C@H](C)S[C@H]4c4ccc(OC)c(OC)c4)cc3)cc2)cc1OC`, the inhibition of growth at 1000 ppm is reported as 63%.
`C[C@@H]1S[C@@H](c2ccccc2O)N(c2ccc(CCc3ccc(N4C(=O)[C@H](C)S[C@H]4c4ccccc4O)cc3)cc2)C1=O` showed an inhibition of growth at 1000 ppm of 78%.
Molecule `COc1cc([C@@H]2S[C@@H](C)C(=O)N2c2ccc(CCc3ccc(N4C(=O)[C@H](C)S[C@H]4c4ccc(O)c(OC)c4)cc3)cc2)ccc1O` has an inhibition of growth at 1000 ppm of 87%.

Each molecule was assayed on Fusarium oxysporum (assay: Growth inhibition of Fusarium oxysporum at 1000 ppm after 96 hr by poisoned food technique). Details: read-out: GI.
Assay type: functional
Outline: as §1
Molecule `COc1ccc([C@@H]2SCC(=O)N2c2ccc(CCc3ccc(N4C(=O)CS[C@H]4c4ccc(OC)c(OC)c4)cc3)cc2)cc1OC` has an inhibition of growth at 1000 ppm of 38%.
`O=C1CS[C@@H](c2ccccc2O)N1c1ccc(CCc2ccc(N3C(=O)CS[C@H]3c3ccccc3O)cc2)cc1` was tested, and the inhibition of growth at 1000 ppm was 61%.
For `COc1cc([C@@H]2SCC(=O)N2c2ccc(CCc3ccc(N4C(=O)CS[C@H]4c4ccc(O)c(OC)c4)cc3)cc2)ccc1O`, the inhibition of growth at 1000 ppm was 78%.
With `C[C@@H]1S[C@@H](c2ccccc2)N(c2ccc(CCc3ccc(N4C(=O)[C@H](C)S[C@H]4c4ccccc4)cc3)cc2)C1=O` the inhibition of growth at 1000 ppm was 100%.
`COc1ccc([C@@H]2S[C@@H](C)C(=O)N2c2ccc(CCc3ccc(N4C(=O)[C@H](C)S[C@H]4c4ccc(OC)cc4)cc3)cc2)cc1` gave an inhibition of growth at 1000 ppm of 85%.
For `C[C@@H]1S[C@@H](c2ccc(Cl)cc2)N(c2ccc(CCc3ccc(N4C(=O)[C@H](C)S[C@H]4c4ccc(Cl)cc4)cc3)cc2)C1=O`, the inhibition of growth at 1000 ppm was 75%.
`COc1ccc([C@@H]2S[C@@H](C)C(=O)N2c2ccc(CCc3ccc(N4C(=O)[C@H](C)S[C@H]4c4ccc(OC)c(OC)c4)cc3)cc2)cc1OC` showed an inhibition of growth at 1000 ppm of 71%.
`C[C@@H]1S[C@@H](c2ccccc2O)N(c2ccc(CCc3ccc(N4C(=O)[C@H](C)S[C@H]4c4ccccc4O)cc3)cc2)C1=O` gave an inhibition of growth at 1000 ppm of 88%.
`COc1cc([C@@H]2S[C@@H](C)C(=O)N2c2ccc(CCc3ccc(N4C(=O)[C@H](C)S[C@H]4c4ccc(O)c(OC)c4)cc3)cc2)ccc1O` was tested, and the inhibition of growth at 1000 ppm was 91%.

What follows are molecules tested on Fusarium oxysporum (assay: Growth inhibition of Fusarium oxysporum at 10 ppm after 96 hr by poisoned food technique). Details: read-out: GI.
Assay type: functional
Outline: as §1
`COc1ccc([C@@H]2SCC(=O)N2c2ccc(CCc3ccc(N4C(=O)CS[C@H]4c4ccc(OC)c(OC)c4)cc3)cc2)cc1OC` gave an inhibition of growth at 10 ppm of 24%.
With `O=C1CS[C@@H](c2ccccc2O)N1c1ccc(CCc2ccc(N3C(=O)CS[C@H]3c3ccccc3O)cc2)cc1` the inhibition of growth at 10 ppm was 39%.
`COc1cc([C@@H]2SCC(=O)N2c2ccc(CCc3ccc(N4C(=O)CS[C@H]4c4ccc(O)c(OC)c4)cc3)cc2)ccc1O` showed an inhibition of growth at 10 ppm of 40%.
For `C[C@@H]1S[C@@H](c2ccccc2)N(c2ccc(CCc3ccc(N4C(=O)[C@H](C)S[C@H]4c4ccccc4)cc3)cc2)C1=O`, the inhibition of growth at 10 ppm was 59%.
`COc1ccc([C@@H]2S[C@@H](C)C(=O)N2c2ccc(CCc3ccc(N4C(=O)[C@H](C)S[C@H]4c4ccc(OC)cc4)cc3)cc2)cc1` gave an inhibition of growth at 10 ppm of 41%.
With `C[C@@H]1S[C@@H](c2ccc(Cl)cc2)N(c2ccc(CCc3ccc(N4C(=O)[C@H](C)S[C@H]4c4ccc(Cl)cc4)cc3)cc2)C1=O` the inhibition of growth at 10 ppm was 40%.
Work on `COc1ccc([C@@H]2S[C@@H](C)C(=O)N2c2ccc(CCc3ccc(N4C(=O)[C@H](C)S[C@H]4c4ccc(OC)c(OC)c4)cc3)cc2)cc1OC` yielded an inhibition of growth at 10 ppm of 51%.
Work on `C[C@@H]1S[C@@H](c2ccccc2O)N(c2ccc(CCc3ccc(N4C(=O)[C@H](C)S[C@H]4c4ccccc4O)cc3)cc2)C1=O` yielded an inhibition of growth at 10 ppm of 30%.
For `COc1cc([C@@H]2S[C@@H](C)C(=O)N2c2ccc(CCc3ccc(N4C(=O)[C@H](C)S[C@H]4c4ccc(O)c(OC)c4)cc3)cc2)ccc1O`, the inhibition of growth at 10 ppm was 76%.

The molecules below were run on Penicillium citrinum (assay: Growth inhibition of Penicillium citrinum at 100 ppm after 96 hr by poisoned food technique). Details: read-out: GI.
Assay type: functional
Outline: as §1
With `COc1ccc([C@@H]2SCC(=O)N2c2ccc(CCc3ccc(N4C(=O)CS[C@H]4c4ccc(OC)c(OC)c4)cc3)cc2)cc1OC` the inhibition of growth at 100 ppm was 50%.
For `O=C1CS[C@@H](c2ccccc2O)N1c1ccc(CCc2ccc(N3C(=O)CS[C@H]3c3ccccc3O)cc2)cc1`, the inhibition of growth at 100 ppm was 40%.
For `COc1cc([C@@H]2SCC(=O)N2c2ccc(CCc3ccc(N4C(=O)CS[C@H]4c4ccc(O)c(OC)c4)cc3)cc2)ccc1O`, the inhibition of growth at 100 ppm was 56%.
`C[C@@H]1S[C@@H](c2ccccc2)N(c2ccc(CCc3ccc(N4C(=O)[C@H](C)S[C@H]4c4ccccc4)cc3)cc2)C1=O` gave an inhibition of growth at 100 ppm of 79%.
With `COc1ccc([C@@H]2S[C@@H](C)C(=O)N2c2ccc(CCc3ccc(N4C(=O)[C@H](C)S[C@H]4c4ccc(OC)cc4)cc3)cc2)cc1` the inhibition of growth at 100 ppm was 69%.
For `C[C@@H]1S[C@@H](c2ccc(Cl)cc2)N(c2ccc(CCc3ccc(N4C(=O)[C@H](C)S[C@H]4c4ccc(Cl)cc4)cc3)cc2)C1=O`, the inhibition of growth at 100 ppm was 42%.
For `COc1ccc([C@@H]2S[C@@H](C)C(=O)N2c2ccc(CCc3ccc(N4C(=O)[C@H](C)S[C@H]4c4ccc(OC)c(OC)c4)cc3)cc2)cc1OC`, the inhibition of growth at 100 ppm was 55%.
For `C[C@@H]1S[C@@H](c2ccccc2O)N(c2ccc(CCc3ccc(N4C(=O)[C@H](C)S[C@H]4c4ccccc4O)cc3)cc2)C1=O`, the inhibition of growth at 100 ppm was 65%.
Molecule `COc1cc([C@@H]2S[C@@H](C)C(=O)N2c2ccc(CCc3ccc(N4C(=O)[C@H](C)S[C@H]4c4ccc(O)c(OC)c4)cc3)cc2)ccc1O` has an inhibition of growth at 100 ppm of 58%.
